Read-outs that look alike come from different tables or passages of the source.

For one assay, the target named is pol β. Conditions: linear mixed-mode inhibition mechanism; cited from earlier work.
Another assay has as its system GM12878 cells. Kind of assay: MTS assay of cell proliferation, GM12878. The assay is classed as cell-based, human. To be noted: for IC50: Homo sapiens. Summed up:
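Lymphoblasts grown in RPMI 1640 with 15% FBS at 37 °C and 5% CO2. Plated at 5 × 10^3 per well, grown 24 h, then exposed 24 or 72 h to test compound alone or with 10 μM lignan inhibitor added. DMSO 0.2% final; vehicle controls. MTS/PMS in PBS pH 7.2 for 4 h at 37 °C; A492; cell-free background. Triplicate; normalized absorbance fitted for IC50 with 95% CI.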

A further assay relates to A549 cells. Kind of assay: MTS assay of cell proliferation, A549. Format: cell-based, human. Conditions: for IC50: Homo sapiens. The essentials: (§1)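 Cells grown in DMEM with 10% FBS at 37 °C and 5% CO2. Plated at 5 × 10^3 per well, grown 24 h, then exposed 24 or 72 h to test compound alone or in pairs: 10 μM bleomycin-type or 250 μM alkylating agent added to the lignan, or 10 μM lignan added to either. DMSO 0.2% final; vehicle controls. MTS/PMS for 4 h; A492; cell-free background. Triplicate; IC50 fit, 95% CI.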

The test system of the next assay is MCF7 cells. Kind of assay: MTS assay of cell proliferation, MCF7. Format: cell-based, human. To be noted: for decrease of EC50 due to HNL/BLM combination: MCF7, combination with honokiol (10 μM); for IC50: Homo sapiens. Summed up:
as §1

For a further assay, the system named is PANC1 cells. In words: MTS assay of cell proliferation, PANC1. The assay is classed as cell-based, human. Conditions: for IC50: Homo sapiens. The essentials:
as §1

For another assay, the system named is UACC903 cells. Kind of assay: MTS assay of cell proliferation, UACC903. The assay is classed as cell-based, human. Conditions: for decrease of EC50 due to HNL/BLM combination: UACC903, combination with honokiol (10 μM); for IC50: Homo sapiens. The essentials: as §1
The subject of assay [1] is human cancer cell lines A549, MCF7, PANC-1, UACC903. In words: MTS assay of cell proliferation, cell lines not specified. To be noted: combination with honokiol, cell line not specified. The assay is classed as cell-based. Summed up: as §1
Setting [2] is: PANC1, combination with honokiol (10 μM).

In the case of `C=C(C)[C@@H]1CC[C@]2(C)[C@H](CC=C3[C@@H]4C[C@@](C)(C(=O)O)CC[C@]4(C)CC[C@]32C)[C@@]1(C)CCC(=O)O` [koetjapic acid], the Ki entry at pol β was “low micromolar range”.

Take bleomycin [BLM]: the “−log(IC50) (95% CI)” value is on record as 4.2 (4.0, 4.3) in the assay with GM12878 cells (GM12878, 24 h, supplemented with 10 μM HNL); 4.1 (3.91, 4.3) with GM12878 cells (GM12878, 24 h, tested compound alone); 4.20 (4.0, 4.4) in the assay on GM12878 cells (GM12878, 72 h, supplemented with 10 μM HNL); 4.1 (4.0, 4.3) with GM12878 cells (GM12878, 72 h, tested compound alone); 5.30 (5.18, 5.43) with A549 cells (A549, 24 h, supplemented with 10 μM HNL); 4.8 (4.7, 5.0) with A549 cells (A549, 24 h, tested compound alone). The “−log(IC50) (95% CI)” value is 5.6 (5.5, 5.7) in the assay on A549 cells (A549, 72 h, supplemented with 10 μM HNL); 5.2 (5.0, 5.3) with A549 cells (A549, 72 h, tested compound alone); 6.0 (5.7, 6.2) with MCF7 cells (MCF7, 24 h, supplemented with 10 μM HNL); 4.9 (4.8, 5.0) with MCF7 cells (MCF7, 24 h, tested compound alone); 6.3 (6.1, 6.6) in the assay with MCF7 cells (MCF7, 72 h, supplemented with 10 μM HNL); 5.3 (5.2, 5.4) with MCF7 cells (MCF7, 72 h, tested compound alone). Also, the “−log(IC50) (95% CI)” value in the assay with PANC1 cells (PANC1, 24 h, supplemented with 10 μM HNL) is given as 5.9 (5.7, 6.2); with PANC1 cells (PANC1, 24 h, tested compound alone) it was 4.9 (4.7, 5.1); in the assay with PANC1 cells (PANC1, 72 h, supplemented with 10 μM HNL), 6.09 (5.9, 6.3); in the assay on PANC1 cells (PANC1, 72 h, tested compound alone) it was 5.2 (5.0, 5.3); in the assay on UACC903 cells (UACC903, 24 h, supplemented with 10 μM HNL) it was 5.5 (5.4, 5.7); in the assay on UACC903 cells (UACC903, 24 h, tested compound alone) it was 4.9 (4.7, 5.0). In addition, the “−log(IC50) (95% CI)” value was 6.3 (6.0, 6.5) with UACC903 cells (UACC903, 72 h, supplemented with 10 μM HNL) and 5.22 (5.1, 5.4) in the assay on UACC903 cells (UACC903, 72 h, tested compound alone). The “decrease of EC50 due to HNL/BLM combination” value was “up to 10 fold” in the assay on MCF7 cells; 10 fold in the assay with MCF7 cells (listed as bleomycin); “up to 10 fold” in the assay on PANC1 cells (setting [2]); 10 fold in the assay on PANC1 cells (PANC1, combination with honokiol (10 μM), listed as bleomycin); “up to 10 fold” with UACC903 cells; 10 fold in the assay with UACC903 cells (listed as bleomycin).

On to `Cn1nnc2c(C(N)=O)ncn2c1=O` [TMZ, temozolomide], for which the IC50 in the assay on GM12878 cells (24 h, read-out: −log(IC50) (95% CI), GM12878, 24 h, tested compound alone (converted)) was < 1000 µM; in the assay with GM12878 cells (72 h, read-out: −log(IC50) (95% CI), GM12878, 72 h, tested compound alone (converted)) it was 316 µM; with A549 cells (A549, 24 h, read-out: −log(IC50) (95% CI), A549, 24 h, tested compound alone (converted)), 398 µM; in the assay on A549 cells (A549, 72 h, read-out: −log(IC50) (95% CI), A549, 72 h, tested compound alone (converted)) it was 251 µM; in the assay on MCF7 cells (MCF7, 24 h, read-out: −log(IC50) (95% CI), MCF7, 24 h, tested compound alone (converted)), 501 µM; in the assay with MCF7 cells (MCF7, 72 h, read-out: −log(IC50) (95% CI), MCF7, 72 h, tested compound alone (converted)), 200 µM. Also, the IC50 with PANC1 cells (PANC-1, 24 h, read-out: −log(IC50) (95% CI), PANC1, 24 h, tested compound alone (converted)) was 316 µM; with PANC1 cells (PANC-1, 72 h, read-out: −log(IC50) (95% CI), PANC1, 72 h, tested compound alone (converted)), 158 µM; with UACC903 cells (UACC-903, 24 h, read-out: −log(IC50) (95% CI), UACC903, 24 h, tested compound alone (converted)), 631 µM; in the assay with UACC903 cells (UACC-903, 72 h, read-out: −log(IC50) (95% CI), UACC903, 72 h, tested compound alone (converted)), 316 µM. Moreover, the “decrease of EC50 due to HNL/TMZ combination” value is on record as “up to three-fold” in the assay on PANC1 cells (setting [2]), “up to three-fold” in assay [1] and “three-fold” in assay [1] (listed as temozolomide).

Values taken from article PMC5665024 (Chemical research in toxicology, 2017).
